EP2 antag – inhibitors of human EP2 prostaglandin E2 receptor. P43116. C6 glioma cells expressing human EP2, cAMP TR-FRET; cells stimulated with saturating PGE2. inhibition, % at 25 µM. 260,000 tested, 0.52% active;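 active means percent inhibition above 40 after rounding to a whole number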;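 further: rat C6 glioma host cells with rolipram phosphodiesterase inhibitor present; the protocol text gives 20 µM as final concentration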
Target sequence (P43116 whole entry, looked up): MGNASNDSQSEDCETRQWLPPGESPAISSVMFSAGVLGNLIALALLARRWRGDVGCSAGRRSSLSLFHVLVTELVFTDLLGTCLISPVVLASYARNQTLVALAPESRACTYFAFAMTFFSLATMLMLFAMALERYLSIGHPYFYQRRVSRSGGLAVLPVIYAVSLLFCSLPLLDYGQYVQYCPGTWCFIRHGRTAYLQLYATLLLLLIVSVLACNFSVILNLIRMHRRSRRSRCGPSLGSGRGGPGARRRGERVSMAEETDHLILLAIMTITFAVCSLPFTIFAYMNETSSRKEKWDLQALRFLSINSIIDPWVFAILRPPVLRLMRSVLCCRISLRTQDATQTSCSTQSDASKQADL
Hsp70 act – Hsp70 transcriptional activation, primary screen; HeLa Hsp70 promoter luciferase reporter, luminescence; scaled: vehicle 0, proteasome-inhibitor control 100%; activation, % at 10 µM; 200,000 tested, 0.04% active; AID 1203;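 active means activation above the mean across all tested compounds plus 3 SD, cutoff set per campaign, cut at about 5.5% in these data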
Dynein cargo inh – dynein cargo transport inhibition; 3617.4 mouse cells, GR-EGFP nuclear translocation imaging; test concentration mostly 20 µM; stimulated with dexamethasone, 1 µM; active compounds read low; z-score, hits read low; 220,000 tested, 0.47% active; AID 1381;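 active means plate z-score of nuclear minus cytoplasmic receptor signal below a set negative limit, without overly bright fluorescence or cell loss, cut at about -3.5 in these data, passing the limit was not always enough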;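 further: z-score of nuclear minus cytoplasmic ring GR-EGFP intensity difference per well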
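Buffer or medium: tetracycline-free induction medium containing charcoal-stripped FBS / Reagent: dexamethasone agonist, 1.0 µM final, for 30 min / Technique: automated 10x imaging of fixed Hoechst-stained cells / Times: induction 48 h, compound 1 h, agonist 30 min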
EP2 modulator – modulates human prostaglandin E2 receptor EP2 signaling. P43116. EP2-expressing cells, cAMP HTRF FRET, PGE2 co-stimulation. induction, % at 25 µM. 260,000 tested, 0.83% active;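 active means compounds whose cAMP rise, as percent of the full-agonist control response, exceeds 60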;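 further: rat C6 glioma line stably carrying human EP2 under a CMV promoter; the protocol text gives 20 µM as final concentration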
Dynein confirm – dynein cargo transport inhibition, confirmation. 3617.4 GR-EGFP nuclear translocation imaging, dexamethasone-induced. shares compounds with Dynein cargo inh. AID 463116. 1,000 tested, 69% active. calls only at 20 µM;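 active means inhibition of receptor movement into the nucleus at or above a set limit in both runs, with normal cell brightness and cell count; inconclusive means limit reached in only one run, brightness and count normal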;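 further: dexamethasone at 1 µM final in well for 30 min; nuclear minus cytoplasmic GR-EGFP mean intensity difference in channel 2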
Each line names hits and unclear results; the compound was inactive in the other large screens (follow-up assays come after a bar, where shown); ! = not active in a repeat. Most compounds without a hit are left out; they make up all but 1.7% or so of the library.

Cc1cc(S(=O)(=O)Nc2ccc3ccccc3c2)c(C)s1	none
CC(C)(C)NC(=O)c1cccc2c1OC(C)(C)C2	none
CCC(=O)N1CCN(c2ccc(NC(=O)c3ccc(C)cc3Cl)cc2)CC1	none (no result: Hsp70 act, Dynein cargo inh)
CCOc1ccc(C(=O)C(CCC(CN(C)C)C(=O)c2ccc(OCC)cc2)CN(C)C)cc1 (configuration not stated)	Dynein cargo inh -4.09 | Dynein confirm inactive
C=C(C(=O)c1ccccc1)C(C(=C)C(=O)c1ccccc1)c1ccc(OC)cc1	Dynein cargo inh -3.78 (no result: Hsp70 act) | Dynein confirm active
CCOn1c(=O)c(-c2ccc(OC)c(OC)c2)[n+]([O-])c2ccccc21	Dynein cargo inh -3.74 | Dynein confirm inactive
CC(=O)n1cc(C(C[N+](=O)[O-])SCCN)c2ccccc21 (configuration not stated)	EP2 antag 50.3, Dynein cargo inh -3.82 | Dynein confirm inactive
O=C(/C=C/c1ccc(O)c(O)c1)c1ccccc1O	Dynein cargo inh -5.38 (no result: Hsp70 act) | Dynein confirm active
CCOc1ccc(-n2c(N)c(C(=O)NCc3ccco3)c3nc4ccccc4nc32)cc1	none
CCOC(=O)C1CCN(C(=O)Nc2ccc3nc(-c4ccco4)c(-c4ccco4)nc3c2)CC1	Dynein cargo inh -4.54 | Dynein confirm inactive
O=c1c(Cl)nc2cc(Cl)ccc2n1CCNc1ncc(C(F)(F)F)cc1Cl	Dynein cargo inh -4.49 | Dynein confirm inactive
CC(=O)N(CCC(c1ccco1)C(C)C)Cc1ccc(Cl)cc1 (configuration not stated)	Dynein cargo inh -4.66 (no result: Hsp70 act) | Dynein confirm inactive
CN(C)c1ccc(/C=C2\CCC/C(=C\c3ccccc3)C2=O)cc1	none | Dynein confirm inactive
COc1ccccc1NC(=O)Cn1cnc2sc(C)c(-c3ccc(C)c(C)c3)c2c1=O	none (no result: Hsp70 act, Dynein cargo inh)
Brc1cc2c(cc1Cn1c(-c3cncs3)nc3ccccc31)OCO2	none
Cc1c(CN2CCN(C3CCCCC3)C(=O)C2)cnn1Cc1ccccc1	none (no result: Hsp70 act, Dynein cargo inh)
CC1=NOC(=O)/C1=C/c1ccc(N(C)C)cc1	none
Cc1ccc(C2(C)CC(C)(C)N(C(=O)CSc3nnc(C)s3)c3ccccc32)cc1 (configuration not stated)	none
CCn1c(SCC(=O)Nc2nccs2)nc2c1c(=O)n(C)c(=O)n2C	none (no result: Hsp70 act, Dynein cargo inh)
Oc1c(Cl)cc(Cl)cc1CNn1cnnc1	none
CCC(=O)Nc1cccc(NC(=O)CSc2nnnn2-c2ccc(C(=O)OC)cc2)c1	none (no result: Hsp70 act, Dynein cargo inh)
CCc1ccc2[nH]c(=O)c(CN(Cc3ccc4c(c3)OCO4)Cc3nnnn3C3CCCC3)cc2c1	none
COc1cc(OC)c(-c2nc3cnccn3c2NC2CCCCC2)cc1OC	none (no result: Hsp70 act, Dynein cargo inh)
COc1cc(/C=C2/C(=O)c3cccc([N+](=O)[O-])c3C2=O)c(Br)cc1O	EP2 antag 49.2, Dynein cargo inh -3.52 | Dynein confirm inactive
O=C(Nc1cccc(NC(=O)c2cccs2)c1)c1ccc([N+](=O)[O-])o1	none (no result: Hsp70 act)
CCCCCCc1cc2cc(-c3nnc(-c4ccccc4O)o3)c(=O)oc2cc1O	none | Dynein confirm active
CCCN1C2CCCC1CC(NC(=S)NC1CCCCC1)C2 (configuration not stated)	none (no result: Hsp70 act, Dynein cargo inh)
CC(C)(c1ccccc1)c1ccc(OCC(O)CNC2CCN(Cc3ccccc3)CC2)cc1 (configuration not stated)	Dynein cargo inh -4.98 | Dynein confirm inactive
Cc1ccc(C(=O)N/C(=C\c2ccc(-c3ccc(Cl)cc3)o2)C(=O)NCCCN(C)C)cc1	Dynein cargo inh -4.3 | Dynein confirm inactive
O=C(O)CC1CCC(=C(Cl)Cl)C1 (configuration not stated)	Dynein cargo inh -4.8 | Dynein confirm inactive
COc1ccc(CCNc2c(-c3ccc(F)cc3)nc3cnccn23)cc1OC	none (no result: EP2 antag, Hsp70 act, Dynein cargo inh)
Cc1cccc2cc3c(N)c(C(=O)NCc4ccc5c(c4)OCO5)sc3nc12	none (no result: Hsp70 act, Dynein cargo inh)
OC(CN1CCC2(CC1)CC(O)c1cc(F)ccc1O2)c1ccc(Cl)cc1 (configuration not stated)	none (no result: Hsp70 act, Dynein cargo inh)
CCN1CCN(c2ccc(NC(=O)c3ccc([N+](=O)[O-])o3)cc2Cl)CC1	EP2 antag 115.9!, Dynein cargo inh -4.2 | Dynein confirm active
CCOC(=O)c1cc(CC)sc1NC(=O)c1ccc(N2C(=O)CCC2=O)cc1	none
O=C(/C=C/c1ccc(F)cc1)c1ccccc1Br	Dynein cargo inh -5.67 | Dynein confirm active
C=CCSc1nc2ccccc2n1C(=O)/C=C/c1cc(OC)c(OC)c(OC)c1	Hsp70 act 9.7, Dynein cargo inh -6 (no result: EP2 antag) | Dynein confirm active
O=C(CCN1CCN(c2ccccc2F)CC1)c1ccc(Br)cc1	Dynein cargo inh -4.27 | Dynein confirm inactive
Cc1ccc(C2=NOC(=O)/C2=C\c2ccc(C)o2)cc1	Dynein cargo inh -5.65 (no result: Hsp70 act) | Dynein confirm active
Cn1c2ccccc2n2c(=O)n(CC(=O)N3CCCCC3)nc12	none (no result: Hsp70 act, Dynein cargo inh)
COc1ccc(-c2nc(-c3cccc([N+](=O)[O-])c3O)cc(=O)o2)cc1OC	none
Nc1cccc2c1C(=O)N(C(=O)/C=C/c1cccc(F)c1)C2=O	Dynein cargo inh -4.3 | Dynein confirm active
Cc1cc(S(=O)(=O)Nc2cc(C)c(O)c(C)c2)c(C)s1	Dynein cargo inh -3.99 | Dynein confirm inactive
Cc1ccc(-n2nnnc2C(Cl)(Cl)c2nnnn2-c2ccc(C)cc2)cc1	EP2 antag 90.9, Dynein cargo inh -4.6 | Dynein confirm active
CCn1c(=O)c([N+](=O)[O-])c(Cl)c2ccccc21	Dynein cargo inh -6.09 | Dynein confirm active
CC(C)(C)C(=O)/C=c1\s/c(=C\c2ccc(-c3ccc([N+](=O)[O-])cc3)o2)c(=O)n1CC(=O)NC(N)=O	Dynein cargo inh -7.95 | Dynein confirm active
COc1ccc(N(C(=O)CCl)C(C(=O)NCCc2ccccc2)c2cccs2)cc1 (configuration not stated)	Dynein cargo inh -5.32 | Dynein confirm active
O=C1c2ccsc2SCCN1Cc1ccccc1Cl	none
CC1=NOC(=O)/C1=C\c1ccc(-c2ccc(Br)cc2)o1	EP2 antag 76.5, Dynein cargo inh -4.13 | Dynein confirm inconclusive
CCCC(=O)N(C1CC(C)C(C#N)(C#N)C1(C#N)C#N)N(C)C (configuration not stated)	Dynein cargo inh -5.34 (no result: Hsp70 act) | Dynein confirm inactive
CSc1ccc(OC2CCCCC2NS(=O)(=O)c2ccccc2)cc1 (configuration not stated)	none
COc1ccc(/C=C/C(=O)CC(O)(c2ccccc2)C(F)(F)F)cc1 (configuration not stated)	Dynein cargo inh -3.84 | Dynein confirm active
CCOCCn1c(NCCOC)nc2c1c(=O)[nH]c(=O)n2C	none (no result: Hsp70 act, Dynein cargo inh)
Nc1cccc2c1C(=O)N(C(=O)/C=C/c1cccc(Br)c1)C2=O	Dynein cargo inh -4.93 (no result: Hsp70 act) | Dynein confirm active
COC(=O)c1cc([N+](=O)[O-])c(-n2cncn2)c([N+](=O)[O-])c1	EP2 antag 77.3, Dynein cargo inh -4.61 | Dynein confirm active
